Source: ChEMBL document CHEMBL4354843, “Structure-Based Design of a Potent and Selective Covalent Inhibitor for SRC Kinase That Targets a P-Loop Cysteine” (J Med Chem, 2020)

How the values were obtained:
[1] = target: Death-associated protein kinase 1 (Homo sapiens) (UniProt P53355); assay: Binding affinity to wild-type human partial length DAPK1 (M1 to F296 residues) expressed in bacterial expression system assessed as residual binding level at 1 uM by Kinomescan method relative to control
[2] = target: Serine/threonine-protein kinase 10 (Homo sapiens) (UniProt O94804); assay: Binding affinity to wild-type human partial length LOK (E16 to V314 residues) expressed in bacterial expression system assessed as residual binding level at 1 uM by Kinomescan method relative to control
Procedure, shortened: (§1)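 Active-site-directed competition binding panel of 468 kinases (KinomeScan), compound at 1 μM. The read-out is kinase remaining bound, given as a percentage of the DMSO control. […]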

[3] = target: Tyrosine-protein kinase receptor TYRO3 (Homo sapiens) (UniProt Q06418); assay: Binding affinity to wild-type human partial length TYRO3 (S497 to T814 residues) expressed in bacterial expression system assessed as residual binding level at 1 uM by Kinomescan method relative to control
[4] = target: Serine/threonine-protein kinase 32A (Homo sapiens) (UniProt Q8WU08); assay: Binding affinity to wild-type human full length YANK1 (M1 to L396 residues) expressed in mammalian expression system assessed as residual binding level at 1 uM by Kinomescan method relative to control
[5] = target: Mitogen-activated protein kinase kinase kinase 14 (Homo sapiens) (UniProt Q99558); assay: Binding affinity to wild-type human partial length NIK (L318 to P947 residues) expressed in mammalian expression system assessed as residual binding level at 1 uM by Kinomescan method relative to control
[6] = target: AP2-associated protein kinase 1 (Homo sapiens) (UniProt Q2M2I8); assay: Binding affinity to human wild-type AAK1 (G25 to L333 residues) expressed in bacterial expression system assessed as residual binding level at 1 uM by Kinomescan method relative to control
Procedure, shortened: (§2)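 Active-site-directed KinomeScan competition binding panel covering 468 kinases, compound tested at 1 μM. Each readout is the kinase signal remaining with compound, expressed as a percentage of the DMSO control. […]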

[7] = target: Mitogen-activated protein kinase 11 (Homo sapiens) (UniProt Q15759); assay: Binding affinity to wild-type human full length p38-beta (M1 to Q364 residues) expressed in bacterial expression system assessed as residual binding level at 1 uM by Kinomescan method relative to control
Procedure, shortened: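 KinomeScan, an active site-directed competition binding panel of 468 kinases. The test compound was at 1 μM. The readout is remaining kinase binding as a percentage of the DMSO control. Scores above 35% were treated as weak binding and not listed.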

[8] = target: Mitogen-activated protein kinase kinase kinase 7 (Homo sapiens) (UniProt O43318); assay: Binding affinity to wild-type human partial length TAK1 (M1 to Q303 residues) expressed in mammalian expression system assessed as residual binding level at 1 uM by Kinomescan method relative to control
Procedure, shortened: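 Active site-directed competition binding panel (KinomeScan, 468 kinases). Test compound at 1 μM. Read-out is kinase binding remaining versus DMSO control, expressed as percent of control. Scores above 35% are treated as weak binding.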

[9] = target: Serine/threonine-protein kinase 38 (Homo sapiens) (UniProt Q15208); assay: Binding affinity to wild-type human partial length NDR1 (N33 to E449 residues) expressed in mammalian expression system assessed as residual binding level at 1 uM by Kinomescan method relative to control; procedure, shortened: as §1
[10] = target: Serine/threonine-protein kinase LATS2 (Homo sapiens) (UniProt Q9NRM7); assay: Binding affinity to wild-type human partial length LATS2 (Q641 to V1088 residues) expressed in mammalian expression system assessed as residual binding level at 1 uM by Kinomescan method relative to control
[11] = target: G protein-coupled receptor kinase 4 (Homo sapiens) (UniProt P32298); assay: Binding affinity to wild-type human full length GRK4 (M1 to C578 residues) expressed in bacterial expression system assessed as residual binding level at 1 uM by Kinomescan method relative to control; procedure, shortened: as §2
[12] = target: Platelet-derived growth factor receptor alpha (Homo sapiens) (UniProt P16234); assay: Binding affinity to wild-type human partial length PDGFRA (V575 to D1002 residues) expressed in mammalian expression system assessed as residual binding level at 1 uM by Kinomescan method relative to control; procedure, shortened: as §1
[13] = system: Receptor-type tyrosine-protein kinase FLT3 (Homo sapiens), P36888 [N841I]; assay: Binding affinity to human partial length FLT3 N841I mutant (V592 to Y969 residues) expressed in bacterial expression system assessed as residual binding level at 1 uM by Kinomescan method relative to control
Procedure, shortened: (§3)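 KinomeScan active site-directed competition binding panel (468 kinases), compound tested at 1 μM. Result expressed as remaining kinase signal versus DMSO control (percent of control).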

[14] = target: Serine/threonine-protein kinase PAK 6 (Homo sapiens) (UniProt Q9NQU5); assay: Binding affinity to wild-type human partial length PAK6 (N298 to C681 residues) expressed in bacterial expression system assessed as residual binding level at 1 uM by Kinomescan method relative to control; procedure, shortened: as §1
[15] = target: Mast/stem cell growth factor receptor Kit (Homo sapiens) (UniProt P10721); assay: Binding affinity to wild-type human partial length autoinhibited KIT (Y545 to D952 residues) expressed in mammalian expression system assessed as residual binding level at 1 uM by Kinomescan method relative to control
[16] = system: Proto-oncogene tyrosine-protein kinase receptor Ret (Homo sapiens), P07949 [M918T]; assay: Binding affinity to human partial length RET M918T mutant (E713 to D1014 residues) expressed in bacterial expression system assessed as residual binding level at 1 uM by Kinomescan method relative to control; procedure, shortened: as §3
[17] = target: Serine/threonine-protein kinase WNK1 (Homo sapiens) (UniProt Q9H4A3); assay: Binding affinity to wild-type human partial length WNK1 (Q194 to A490 residues) expressed in mammalian expression system assessed as residual binding level at 1 uM by Kinomescan method relative to control
[18] = target: Calcium/calmodulin-dependent protein kinase kinase 1 (Homo sapiens) (UniProt Q8N5S9); assay: Binding affinity to wild-type human partial length CAMKK1 (R65 to E414 residues) expressed in bacterial expression system assessed as residual binding level at 1 uM by Kinomescan method relative to control
[19] = system: Tyrosine-protein kinase ABL1 (Homo sapiens), P00519 [M351T]; assay: Binding affinity to human phosphorylated ABL1 M351T mutant (S229 to K512 residues) expressed in mammalian expression system assessed as residual binding level at 1 uM by Kinomescan method relative to control; procedure, shortened: as §2
[20] = target: Serine/threonine-protein kinase/endoribonuclease IRE1 (Homo sapiens) (UniProt O75460); assay: Binding affinity to wild-type human partial length ERN1 (S551 to E852 residues) expressed in mammalian expression system assessed as residual binding level at 1 uM by Kinomescan method relative to control; procedure, shortened: as §1

Sequence of Serine/threonine-protein kinase WNK1 (Homo sapiens) (Q9H4A3 whole entry, looked up, the tested form may be a part): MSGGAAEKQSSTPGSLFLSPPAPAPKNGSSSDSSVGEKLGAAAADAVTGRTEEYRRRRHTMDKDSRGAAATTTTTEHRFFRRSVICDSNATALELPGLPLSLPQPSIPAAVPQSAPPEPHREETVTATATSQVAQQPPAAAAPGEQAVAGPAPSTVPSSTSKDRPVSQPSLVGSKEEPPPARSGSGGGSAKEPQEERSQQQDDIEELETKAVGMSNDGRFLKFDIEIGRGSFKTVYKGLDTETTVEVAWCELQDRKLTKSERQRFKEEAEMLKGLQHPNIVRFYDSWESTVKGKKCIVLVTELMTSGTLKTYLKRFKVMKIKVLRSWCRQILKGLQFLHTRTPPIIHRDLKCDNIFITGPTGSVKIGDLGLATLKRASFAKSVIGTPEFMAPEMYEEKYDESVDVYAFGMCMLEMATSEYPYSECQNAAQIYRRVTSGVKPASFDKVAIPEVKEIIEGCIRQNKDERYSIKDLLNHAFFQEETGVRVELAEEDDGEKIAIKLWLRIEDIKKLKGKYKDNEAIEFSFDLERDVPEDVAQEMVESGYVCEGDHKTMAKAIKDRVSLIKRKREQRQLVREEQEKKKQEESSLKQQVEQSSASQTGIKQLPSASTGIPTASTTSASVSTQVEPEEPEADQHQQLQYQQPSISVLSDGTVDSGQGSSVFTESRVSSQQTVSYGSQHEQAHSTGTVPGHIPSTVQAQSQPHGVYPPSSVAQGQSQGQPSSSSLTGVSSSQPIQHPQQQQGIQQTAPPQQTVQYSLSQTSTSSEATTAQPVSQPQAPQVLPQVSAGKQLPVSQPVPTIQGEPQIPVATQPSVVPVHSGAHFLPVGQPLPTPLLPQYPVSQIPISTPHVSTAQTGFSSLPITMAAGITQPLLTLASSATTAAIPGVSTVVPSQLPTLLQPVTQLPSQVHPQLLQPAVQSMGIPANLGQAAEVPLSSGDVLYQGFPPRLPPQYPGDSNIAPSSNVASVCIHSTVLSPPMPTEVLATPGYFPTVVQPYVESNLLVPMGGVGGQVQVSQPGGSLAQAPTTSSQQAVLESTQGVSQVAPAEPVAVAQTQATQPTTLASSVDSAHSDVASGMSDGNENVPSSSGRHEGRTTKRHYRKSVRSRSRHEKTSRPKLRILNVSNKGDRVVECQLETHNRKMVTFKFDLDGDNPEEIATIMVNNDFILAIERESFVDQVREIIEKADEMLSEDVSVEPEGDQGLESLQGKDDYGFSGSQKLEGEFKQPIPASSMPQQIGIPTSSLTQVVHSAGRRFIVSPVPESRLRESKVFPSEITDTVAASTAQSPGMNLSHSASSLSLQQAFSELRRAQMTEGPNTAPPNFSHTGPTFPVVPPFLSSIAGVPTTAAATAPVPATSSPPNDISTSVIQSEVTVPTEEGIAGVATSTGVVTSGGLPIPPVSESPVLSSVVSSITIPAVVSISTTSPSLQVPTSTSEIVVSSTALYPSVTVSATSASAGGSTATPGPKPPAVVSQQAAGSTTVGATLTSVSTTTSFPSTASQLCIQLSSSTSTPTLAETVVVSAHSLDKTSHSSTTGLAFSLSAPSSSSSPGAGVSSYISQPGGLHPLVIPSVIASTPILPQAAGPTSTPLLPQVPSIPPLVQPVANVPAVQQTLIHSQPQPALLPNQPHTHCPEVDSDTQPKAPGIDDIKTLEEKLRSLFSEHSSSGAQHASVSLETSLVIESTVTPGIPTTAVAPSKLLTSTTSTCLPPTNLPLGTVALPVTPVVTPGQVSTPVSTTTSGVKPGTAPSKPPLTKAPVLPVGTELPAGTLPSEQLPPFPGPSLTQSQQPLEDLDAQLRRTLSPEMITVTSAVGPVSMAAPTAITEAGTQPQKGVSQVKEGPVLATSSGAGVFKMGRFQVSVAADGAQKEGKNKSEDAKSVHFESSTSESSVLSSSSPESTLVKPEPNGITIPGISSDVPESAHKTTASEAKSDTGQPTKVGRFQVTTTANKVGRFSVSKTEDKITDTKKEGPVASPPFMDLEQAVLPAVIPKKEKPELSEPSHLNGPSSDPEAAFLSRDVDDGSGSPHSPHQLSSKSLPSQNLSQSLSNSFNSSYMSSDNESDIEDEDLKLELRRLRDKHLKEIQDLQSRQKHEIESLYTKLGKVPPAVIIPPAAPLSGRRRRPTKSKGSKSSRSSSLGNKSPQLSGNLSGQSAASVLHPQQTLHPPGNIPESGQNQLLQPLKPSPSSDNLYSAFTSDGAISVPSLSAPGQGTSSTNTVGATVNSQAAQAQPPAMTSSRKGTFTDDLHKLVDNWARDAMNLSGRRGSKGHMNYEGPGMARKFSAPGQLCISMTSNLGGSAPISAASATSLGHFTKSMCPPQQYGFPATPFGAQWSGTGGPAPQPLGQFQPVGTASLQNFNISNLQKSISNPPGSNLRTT
Sequence of G protein-coupled receptor kinase 4 (Homo sapiens) (P32298 whole entry, looked up, the tested form may be a part): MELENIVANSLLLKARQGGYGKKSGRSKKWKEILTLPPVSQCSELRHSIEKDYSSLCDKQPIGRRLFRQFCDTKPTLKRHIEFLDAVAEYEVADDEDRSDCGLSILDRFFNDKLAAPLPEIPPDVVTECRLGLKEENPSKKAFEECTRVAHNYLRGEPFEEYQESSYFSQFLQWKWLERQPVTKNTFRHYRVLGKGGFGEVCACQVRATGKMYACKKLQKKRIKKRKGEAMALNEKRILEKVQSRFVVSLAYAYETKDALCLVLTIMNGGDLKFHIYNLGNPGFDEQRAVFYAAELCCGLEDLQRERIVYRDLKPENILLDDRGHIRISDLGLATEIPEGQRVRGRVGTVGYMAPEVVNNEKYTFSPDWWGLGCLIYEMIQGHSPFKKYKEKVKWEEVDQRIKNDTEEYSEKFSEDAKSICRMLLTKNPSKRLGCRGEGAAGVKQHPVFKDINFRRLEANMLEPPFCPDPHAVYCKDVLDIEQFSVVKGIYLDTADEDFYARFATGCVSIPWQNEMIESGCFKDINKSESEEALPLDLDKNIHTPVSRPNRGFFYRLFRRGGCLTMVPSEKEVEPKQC
Sequence of Proto-oncogene tyrosine-protein kinase receptor Ret (Homo sapiens), P07949 [M918T] (P07949 whole entry M918T, the tested form may be a part): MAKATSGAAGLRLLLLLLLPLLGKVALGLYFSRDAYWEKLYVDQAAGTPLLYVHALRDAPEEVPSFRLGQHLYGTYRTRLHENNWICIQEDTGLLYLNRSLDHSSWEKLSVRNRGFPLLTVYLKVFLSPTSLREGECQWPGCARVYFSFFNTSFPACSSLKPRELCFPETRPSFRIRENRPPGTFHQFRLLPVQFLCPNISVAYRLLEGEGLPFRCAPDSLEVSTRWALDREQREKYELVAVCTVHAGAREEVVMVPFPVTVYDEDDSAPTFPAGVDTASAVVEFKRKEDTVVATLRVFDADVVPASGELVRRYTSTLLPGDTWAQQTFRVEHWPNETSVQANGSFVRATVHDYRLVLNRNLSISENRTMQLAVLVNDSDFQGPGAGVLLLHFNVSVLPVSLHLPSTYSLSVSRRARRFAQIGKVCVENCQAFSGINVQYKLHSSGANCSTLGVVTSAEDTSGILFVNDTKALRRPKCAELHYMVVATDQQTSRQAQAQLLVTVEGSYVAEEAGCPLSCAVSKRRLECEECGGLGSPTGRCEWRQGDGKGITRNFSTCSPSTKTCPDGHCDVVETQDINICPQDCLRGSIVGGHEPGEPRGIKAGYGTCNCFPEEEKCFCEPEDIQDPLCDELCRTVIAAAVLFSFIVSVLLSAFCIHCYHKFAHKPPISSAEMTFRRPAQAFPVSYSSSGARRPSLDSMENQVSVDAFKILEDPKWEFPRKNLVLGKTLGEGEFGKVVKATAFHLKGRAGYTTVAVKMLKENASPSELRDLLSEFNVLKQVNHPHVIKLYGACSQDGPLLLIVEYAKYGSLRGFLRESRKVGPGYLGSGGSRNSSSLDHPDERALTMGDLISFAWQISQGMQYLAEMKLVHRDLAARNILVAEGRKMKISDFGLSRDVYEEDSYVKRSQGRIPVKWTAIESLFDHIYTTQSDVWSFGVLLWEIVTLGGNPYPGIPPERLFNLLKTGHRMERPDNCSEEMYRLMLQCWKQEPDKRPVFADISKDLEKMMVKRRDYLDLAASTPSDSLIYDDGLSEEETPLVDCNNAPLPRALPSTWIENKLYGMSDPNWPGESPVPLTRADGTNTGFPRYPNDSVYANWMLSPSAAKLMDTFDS
Sequence of Calcium/calmodulin-dependent protein kinase kinase 1 (Homo sapiens) (Q8N5S9 whole entry, looked up, the tested form may be a part): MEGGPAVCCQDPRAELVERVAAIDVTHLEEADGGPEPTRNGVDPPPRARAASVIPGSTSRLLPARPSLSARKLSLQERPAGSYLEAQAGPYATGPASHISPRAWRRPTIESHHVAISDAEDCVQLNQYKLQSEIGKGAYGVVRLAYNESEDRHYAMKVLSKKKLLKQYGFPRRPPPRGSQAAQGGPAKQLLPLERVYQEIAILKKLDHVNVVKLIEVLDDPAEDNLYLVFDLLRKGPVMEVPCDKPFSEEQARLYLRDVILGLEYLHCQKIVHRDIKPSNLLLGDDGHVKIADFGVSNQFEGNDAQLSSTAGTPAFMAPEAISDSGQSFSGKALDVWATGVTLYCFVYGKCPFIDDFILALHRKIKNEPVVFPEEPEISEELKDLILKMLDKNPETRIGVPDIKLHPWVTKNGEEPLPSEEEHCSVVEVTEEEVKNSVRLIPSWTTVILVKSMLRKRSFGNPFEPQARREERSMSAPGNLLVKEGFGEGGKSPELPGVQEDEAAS
Sequence of Serine/threonine-protein kinase 38 (Homo sapiens) (Q15208 2-465 limits assumed): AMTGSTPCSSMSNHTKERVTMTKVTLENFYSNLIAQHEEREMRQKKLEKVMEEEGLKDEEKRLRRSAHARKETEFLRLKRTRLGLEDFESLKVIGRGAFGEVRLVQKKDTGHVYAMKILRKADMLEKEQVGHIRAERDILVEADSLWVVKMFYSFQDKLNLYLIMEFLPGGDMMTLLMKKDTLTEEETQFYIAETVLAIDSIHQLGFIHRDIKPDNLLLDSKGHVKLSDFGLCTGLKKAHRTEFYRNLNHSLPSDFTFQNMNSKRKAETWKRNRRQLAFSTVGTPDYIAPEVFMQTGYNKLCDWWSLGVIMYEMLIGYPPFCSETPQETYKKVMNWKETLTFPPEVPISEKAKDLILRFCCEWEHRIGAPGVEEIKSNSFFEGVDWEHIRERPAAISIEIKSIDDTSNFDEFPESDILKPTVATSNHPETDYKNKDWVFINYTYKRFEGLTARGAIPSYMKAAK

## C=CC(=O)Nc1ccccc1Nc1nc(Nc2ccc(N3CCN(C)CC3)cc2)ncc1C(=O)Nc1c(C)cccc1Cl
[1]
  Activity: 100%
[2]
  Activity: 96%
[3]
  Activity: 89%
[4]
  Activity: 100%
[5]
  Activity: 100%
[6]
  Activity: 100%
[7]
  Activity: 98%
[8]
  Activity: 99%
[9]
  Activity: 90%
[10]
  Activity: 100%
[11]
  Activity: 100%
[12]
  Activity: 90%
[13]
  Activity: 100%
[14]
  Activity: 81%
[15]
  Activity: 92%
[16]
  Activity: 87%
[17]
  Activity: 100%
[18]
  Activity: 100%
[19]
  Activity: 0.8%
[20]
  Activity: 98%
